Tests used:
[1] = target: T1, HDAC1 (histone deacetylase 1) (Homo sapiens, UniProt Q13547); experiment: (§1) Inhibition of recombinant human HDAC1 at 1 uM using ZMAL as substrate incubated for 90 mins by fluorescence based micro plate assay relative to control; details: recombinant human HDAC1, probe ZMAL
How it was run: (§2)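 Recombinant human HDAC1 or HDAC6 incubated 90 min at 37°C with ZMAL (Z-(Ac)Lys-AMC, 10.5 μM) and inhibitor. Developed with buffer containing trypsin (1 mg/mL) and TSA (2.75 μM), 20 min at 37°C. Fluorescence read at Ex 390/Em 460 nm.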

[2] = system: Schistosoma mansoni; experiment: Antischistosomal activity against Schistosoma mansoni schistosomula at 10 uM incubated for 48 hrs by Alamar Blue assay; assay type: functional
How it was run: (§3)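 S. mansoni newly transformed schistosomula from mechanically transformed cercariae, 100 NTS/well in Medium 199 with 10% FCS, penicillin, streptomycin and rifampicin. Pre-cultured 3 h at 37°C, 5% CO2. Compounds from 20 mM DMSO stocks, final 10 or 20 μM. Alamar Blue added after 48 h exposure, then 24 h more. Resorufin read at Ex 530/Em 590 nm. Live and ethanol-killed larvae as controls; triplicate wells, two biological replicates.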

[3] = target: T2, HDAC6 (protein deacetylase HDAC6) (Homo sapiens, UniProt Q9UBN7); experiment: Inhibition of recombinant human HDAC6 at 1 uM using ZMAL as substrate incubated for 90 mins by fluorescence based micro plate assay relative to control; details: recombinant human HDAC6, probe ZMAL; how it was run: as §2
T2 sequence (Q9UBN7 whole entry): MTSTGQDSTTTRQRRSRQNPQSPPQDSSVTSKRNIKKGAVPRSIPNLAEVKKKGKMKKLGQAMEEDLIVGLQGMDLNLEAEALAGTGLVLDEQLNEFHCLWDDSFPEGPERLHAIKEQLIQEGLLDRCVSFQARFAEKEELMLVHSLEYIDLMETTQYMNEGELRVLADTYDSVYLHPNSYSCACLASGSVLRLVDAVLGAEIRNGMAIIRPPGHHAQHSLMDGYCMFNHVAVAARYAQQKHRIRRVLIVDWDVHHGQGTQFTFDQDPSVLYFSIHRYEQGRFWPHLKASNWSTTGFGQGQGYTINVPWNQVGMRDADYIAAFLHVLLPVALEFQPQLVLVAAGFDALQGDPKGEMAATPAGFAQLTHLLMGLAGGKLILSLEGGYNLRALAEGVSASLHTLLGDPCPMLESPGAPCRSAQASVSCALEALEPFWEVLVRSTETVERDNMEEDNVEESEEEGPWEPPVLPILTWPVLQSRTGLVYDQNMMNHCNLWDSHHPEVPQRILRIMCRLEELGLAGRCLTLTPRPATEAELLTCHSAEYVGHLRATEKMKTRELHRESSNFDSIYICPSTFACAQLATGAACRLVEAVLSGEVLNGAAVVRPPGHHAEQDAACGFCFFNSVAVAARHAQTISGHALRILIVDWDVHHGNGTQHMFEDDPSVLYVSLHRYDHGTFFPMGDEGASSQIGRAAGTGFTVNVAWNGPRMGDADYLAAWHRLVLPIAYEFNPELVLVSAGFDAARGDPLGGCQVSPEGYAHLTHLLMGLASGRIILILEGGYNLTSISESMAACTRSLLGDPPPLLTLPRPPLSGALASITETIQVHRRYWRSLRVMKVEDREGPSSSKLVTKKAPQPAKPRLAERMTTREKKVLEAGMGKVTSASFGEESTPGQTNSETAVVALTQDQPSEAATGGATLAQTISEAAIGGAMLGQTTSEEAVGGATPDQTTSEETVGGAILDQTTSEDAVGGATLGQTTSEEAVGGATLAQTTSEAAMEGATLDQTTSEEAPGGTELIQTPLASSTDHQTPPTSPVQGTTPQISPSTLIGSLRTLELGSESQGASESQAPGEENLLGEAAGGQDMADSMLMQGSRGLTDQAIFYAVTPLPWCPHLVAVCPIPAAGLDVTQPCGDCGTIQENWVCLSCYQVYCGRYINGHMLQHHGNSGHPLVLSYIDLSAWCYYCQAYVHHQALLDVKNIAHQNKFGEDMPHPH

[4] = target: T3, Histone deacetylase 8 (Schistosoma mansoni, UniProt A5H660); experiment: Inhibition of Schistosoma mansoni HDAC8 using Fluor de Lys as substrate incubated for 90 mins by fluorescence method
T3 sequence (A5H660 whole entry): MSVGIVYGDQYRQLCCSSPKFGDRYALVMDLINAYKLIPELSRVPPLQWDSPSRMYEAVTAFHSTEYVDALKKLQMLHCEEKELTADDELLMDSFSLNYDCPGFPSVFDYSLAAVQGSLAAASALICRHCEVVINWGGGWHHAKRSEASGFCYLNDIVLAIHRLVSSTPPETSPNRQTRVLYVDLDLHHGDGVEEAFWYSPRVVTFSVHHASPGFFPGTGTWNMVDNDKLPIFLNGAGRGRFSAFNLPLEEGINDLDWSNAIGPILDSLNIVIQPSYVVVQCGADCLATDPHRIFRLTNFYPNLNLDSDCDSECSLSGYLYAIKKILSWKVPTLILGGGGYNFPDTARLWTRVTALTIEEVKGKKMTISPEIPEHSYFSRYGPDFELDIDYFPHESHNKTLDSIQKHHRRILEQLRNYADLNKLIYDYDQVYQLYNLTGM
How it was run: (§4)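 Recombinant smHDAC8 or hHDAC8 (Romier lab) run to Fluor de Lys HDAC8 kit protocol. Substrate H2N-Arg-His-Lys(Ac)-Lys(Ac)-AMC at 50 μM with increasing inhibitor concentrations, 90 min at 37°C. Stop solution holding inhibitor plus trypsin, then 20 min at 37°C to release AMC. Fluorescence read at Ex 355/Em 460 nm.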

[5] = target: T4, Histone deacetylase 8 (Homo sapiens, UniProt Q9BY41); experiment: Inhibition of human recombinant HDAC8 using H2N-Arg-His-Lys(Ac)-Lys(Ac)-AMC as substrate after 90 mins by fluorescence based micro plate assay
T4 sequence (Q9BY41 whole entry): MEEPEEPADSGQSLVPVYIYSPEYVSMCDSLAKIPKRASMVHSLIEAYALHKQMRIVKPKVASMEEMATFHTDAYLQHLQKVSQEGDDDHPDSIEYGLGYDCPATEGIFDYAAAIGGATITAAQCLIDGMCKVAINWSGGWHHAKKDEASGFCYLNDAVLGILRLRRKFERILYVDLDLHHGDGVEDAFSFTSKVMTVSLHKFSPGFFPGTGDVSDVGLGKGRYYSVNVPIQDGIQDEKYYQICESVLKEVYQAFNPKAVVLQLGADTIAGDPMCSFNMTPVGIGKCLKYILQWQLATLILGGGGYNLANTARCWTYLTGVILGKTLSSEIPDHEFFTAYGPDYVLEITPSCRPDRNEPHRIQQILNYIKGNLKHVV

[6] = system: Schistosoma mansoni; experiment: Antischistosomal activity against Schistosoma mansoni schistosomula at 20 uM incubated for 48 hrs by Alamar Blue assay; assay type: functional; how it was run: as §3
[7] = system: HEK293; experiment: Cytotoxicity against human HEK293 assessed as reduction in cell viability at 50 uM measured for 24 hrs by Alamar Blue assay; assay type: cell-based; details: hek293, 24 h
How it was run: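 HEK293 cells in DMEM with 10% FCS and 5 mM glutamine at 37°C, 5% CO2, seeded at 1.5×10^3 cells/well. Compounds added at 50 μM. AlamarBlue added after 24 h and incubated a further 21 h. Resorufin fluorescence read at Ex 530/Em 590 nm. Triplicates; daunorubicin positive control.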

[8] = target: T2, HDAC6 (protein deacetylase HDAC6); experiment: Inhibition of recombinant human HDAC6 at 100 uM using ZMAL as substrate incubated for 90 mins by fluorescence based micro plate assay relative to control; details: recombinant human HDAC6, probe ZMAL; how it was run: as §2
[9] = target: T5, Histone deacetylase 8 (Schistosoma mansoni) (UniProt A5H660); experiment: Inhibition of Schistosoma mansoni HDAC8 at 0.5 uM using Fluor de Lys as substrate incubated for 90 mins by fluorescence method relative to control; how it was run: as §4
T5 sequence (whole entry): T3 sequence (A5H660 whole entry)

[10] = target: T6, Protein deacetylase HDAC6 (Homo sapiens, UniProt Q9UBN7); experiment: Inhibition of recombinant human HDAC6 using ZMAL as substrate incubated for 90 mins by fluorescence based micro plate assay
T6 sequence (Q9UBN7 whole entry): T2 sequence (Q9UBN7 whole entry)

[11] = Solubility of the compound; assay type: physicochemical
[12] = system: Schistosoma mansoni; experiment: Antischistosomal activity against Schistosoma mansoni schistosomula incubated for 72 hrs by Alamar Blue assay; assay type: functional, organism-based
How it was run: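 Same schistosomula Alamar Blue assay (100 NTS/well, supplemented Medium 199, 37°C, 5% CO2) run over a range of concentrations. Alamar Blue added after 48 h drug exposure, fluorescence (Ex 530/Em 590 nm) read 24 h later, 72 h in culture in total. EC50 taken from the concentration-response.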

[13] = target: T7, Histone deacetylase 1 (Homo sapiens, UniProt Q13547); experiment: Inhibition of recombinant human HDAC1 using ZMAL as substrate incubated for 90 mins by fluorescence based micro plate assay
T7 sequence (Q13547 whole entry): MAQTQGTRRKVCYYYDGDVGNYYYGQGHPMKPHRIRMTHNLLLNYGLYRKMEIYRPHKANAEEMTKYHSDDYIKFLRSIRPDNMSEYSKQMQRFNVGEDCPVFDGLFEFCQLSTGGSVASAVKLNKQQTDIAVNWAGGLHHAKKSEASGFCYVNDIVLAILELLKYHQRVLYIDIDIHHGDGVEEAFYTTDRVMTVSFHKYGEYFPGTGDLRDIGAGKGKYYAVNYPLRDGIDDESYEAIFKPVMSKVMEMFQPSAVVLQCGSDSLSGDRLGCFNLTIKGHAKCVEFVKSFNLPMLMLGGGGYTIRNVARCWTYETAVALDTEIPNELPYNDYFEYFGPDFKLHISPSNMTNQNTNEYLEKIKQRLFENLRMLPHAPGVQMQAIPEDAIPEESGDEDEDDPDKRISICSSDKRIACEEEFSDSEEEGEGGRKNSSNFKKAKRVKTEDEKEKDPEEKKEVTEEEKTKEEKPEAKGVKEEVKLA

[14] = target: T1, HDAC1 (histone deacetylase 1); experiment: Inhibition of recombinant human HDAC1 at 10 uM using ZMAL as substrate incubated for 90 mins by fluorescence based micro plate assay relative to control; details: recombinant human HDAC1, probe ZMAL; how it was run: as §2
[15] = target: T7, Histone deacetylase 1; experiment: as §1; details: 1.5 h, 1 µM; how it was run: as §2
[16] = target: T2, HDAC6 (protein deacetylase HDAC6); experiment: Inhibition of recombinant human HDAC6 at 10 uM using ZMAL as substrate incubated for 90 mins by fluorescence based micro plate assay relative to control; details: recombinant human HDAC6, probe ZMAL; how it was run: as §2
[17] = target: T8, Histone deacetylase 8 (Homo sapiens) (UniProt Q9BY41); experiment: Inhibition of human recombinant HDAC8 at 1 uM using H2N-Arg-His-Lys(Ac)-Lys(Ac)-AMC as substrate after 90 mins by fluorescence based micro plate assay; how it was run: as §4
T8 sequence (whole entry): T4 sequence (Q9BY41 whole entry)

T1 sequence (Q13547 whole entry): as above

inhibition at 1.5 h, 1 µM [1] [%] | inhibition at 1.5 h, 1 µM [3] [%] | IC50 [4] [µM] | IC50 [5] [µM] | inhibition at 1.5 h, 100 µM [8] [%] | inhibition [9] [%] | IC50 [10] [µM] | solubility [11] | EC50 [12] [µM] | IC50 [13] [µM] | inhibition at 1.5 h, 10 µM [14] [%] | inhibition (INH) [15] | inhibition at 1.5 h, 10 µM [16] [%] | inhibition [17] [%] | SMILES | Activity [2] [%] | Activity [6] [%] | Activity [7] [%]
 |  |  |  |  | 51 |  |  |  |  |  |  |  |  | CCOc1ccc(C(=O)NO)cc1NC(=O)c1ccc(OC)cc1 | 64.4 | 59.4 | 88.7
2 | 18 | 0.43 | 0.27 |  |  |  |  |  |  |  |  |  |  | COc1ccc(NC(=O)c2cc(C(=O)NO)ccc2OC)cc1 | 91 | 83.3 | 94.5
 |  | 0.15 |  |  |  | 0.02 |  |  | 0.36 |  |  |  | 71 | COc1ccc(C(C)=O)cc1NC(=O)c1cc(C(=O)NO)ccc1OC | 78.2 | 66.2 | 66.2
 |  | 0.14 | 0.22 |  |  | 0.11 |  |  | 18.1 |  |  |  |  | CCOc1ccc(C(C)=O)cc1NC(=O)c1cc(C(=O)NO)ccc1Cl | 57 | 33.1 | 60.6

The remaining lines, values behind:

SMILES | inhibition at 1.5 h, 1 µM [1] [%] | inhibition at 1.5 h, 1 µM [3] [%] | IC50 [4] [µM] | IC50 [5] [µM] | inhibition at 1.5 h, 100 µM [8] [%] | inhibition [9] [%] | IC50 [10] [µM] | solubility [11] | EC50 [12] [µM] | IC50 [13] [µM] | inhibition at 1.5 h, 10 µM [14] [%] | inhibition (INH) [15] | inhibition at 1.5 h, 10 µM [16] [%] | inhibition [17] [%] | Activity [2] [%] | Activity [6] [%] | Activity [7] [%]
COc1ccc(C(=O)NO)cc1C(=O)Nc1cccc(Cl)c1 | 0 | 25 | 0.17 | 0.28 |  |  |  |  |  |  |  |  |  |  | 85.6 | 82.8 | 88.2
COc1ccc(Cn2ccc3ccc(C(=O)NO)cc32)cc1 |  |  |  |  | 41 |  |  |  |  |  |  |  |  |  | 71 | 62.3 | 96.8
O=C(NO)c1ccc(Cl)c(C(=O)Nc2ccc(Cl)cc2)c1 | 20 | 94 |  |  |  |  |  |  |  |  |  |  |  |  | 77.6 | 62.3 | 69.5
COc1ccc(C(=O)NO)cc1NC(=O)c1cccc2c1oc1ccccc12 |  |  | 0.27 | 0.32 |  |  | 0.29 | Insoluble | 3.5 | 18.5 |  |  |  |  | 2.2 |  | 73
O=C(NO)c1ccc(Cl)c(NC(=O)c2ccc(-c3ccccc3)cc2Cl)c1 | 7 |  | 0.11 | 0.78 |  |  | 2.4 |  |  |  | 18 |  |  |  | 60.6 | 43.5 | 77
COc1ccc(C(=O)NO)cc1NC(=O)c1ccc(-c2ccccc2)cc1Cl |  | 15 | 0.1 | 1.1 |  |  |  |  |  |  | 16 | Not Active | 46 |  | 64 | 65.6 | 94.6
CCCOc1ccc(C(C)=O)cc1C(=O)Nc1cc(C(=O)NO)ccc1C |  |  | 0.11 | 0.14 |  |  | 0.02 |  |  | 0.36 |  |  |  |  | 45.2 | 34 | 68.8

Source: ChEMBL document CHEMBL4842354, “Synthesis, structure-activity relationships, cocrystallization and cellular characterization of novel smHDAC8 inhibitors for the treatment of schistosomiasis” (Eur J Med Chem, 2021)
